Assay results published in the EternaBench riboswitch data.

Test system: MS2 coat protein
Assay: apparent Kd, MS2 coat protein; higher = weaker binding; RNA-MaP array; FMN 200 µM where present
How it was run: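 On Illumina sequencing-chip clusters, designs were transcribed by stalled E. coli RNA polymerase and titrated with SNAP-549-labelled MS2 coat protein (0.7 or 1.5 nM, doubling to 3 µM), without and then with constant ligand, in 100 mM Tris-HCl pH 7.5, 80 mM KCl, 4 mM MgCl2, BSA, DTT, yeast tRNA and Tween-20. Apparent Kd is the median of filtered per-cluster curve fits to green signal normalised to red-channel RNA signal and control-cluster median Fmax.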

[1] = designed as: OFF switch for flavin mononucleotide, no ligand
[2] = ligand present: flavin mononucleotide, designed as: OFF switch for flavin mononucleotide
[3] = designed as: ON switch for flavin mononucleotide, no ligand
[4] = ligand present: flavin mononucleotide, designed as: ON switch for flavin mononucleotide

Row | Sequence | apparent Kd [1] [µM] | apparent Kd [2] [µM] | apparent Kd [3] [µM] | apparent Kd [4] [µM]
1 | GCACUGGAUGUAGGAUAUCAGGACGAUAAGUCCUGAGAAGGACAUGAGGAUCACCCAUGUCUCAUAAACCAGUGCUAUAAUAUA | 0.0146 | 0.0188 |  | 
2 | GUCAGCUCGUGAGGAUAUACAUGAGGAUCACCCAUGUGAUCAAUAGCAGCUUCGGCUGCAUACAUGUAGAAGGCACGAGCUGAU | 0.0432 | 0.0629 |  | 
3 | GUUUCACAUGAGGAUCACCCAUGUGAGGAUAUCGAUUUGUUAACCGUAGUUAAUAGAUCGAGAAGGCGCGUGAU | 0.0706 | 0.0688 |  | 
4 | GUCGGCUCGUGAGGAUAUACAACACUGCUUCGGCAGUGUAUUAAGAUCACAUGAGGAUCACCCAUGUAGAAGGCACGAGCUGAU | 0.0138 | 0.221 |  | 
5 | AUAUAUAUAUAGAAGGUGCCAGCGAGAGCUGCACAUGAGGAUCACCCAUGUUGUCGGUGACGACGCAAGGAUAUAUAUAUAUAU |  |  | 0.034 | 0.0154
6 | AAGAGGUGAGGAUAUCGAAGAAGAAGAAGAAGAAGAAGAAACGAGAAGGCACAUGAGGAUCACCCAUGUAAGAA | 0.0225 | 0.0199 |  | 
7 | AGCGAACAGGCUAACAUGAGGAUCACCCAUGUGGACUCAUGGUAGGAUAUCGGGAAGGAGGAAACCGAGAAGGGCCGGUGAGCA |  |  | 0.0698 | 0.0809
8 | UAAGUUUUGGUAGGAUAUACUUUAAAUUUCUCUAUCCAUACAUGAGGAUCACCCAUGUUUACAUUGUAGAAGGACCUUUAUGUU | 0.0367 | 0.034 |  | 
9 | AAAGGUUGAGGAUAUGCGUGGAAAAAGUGUAUUCAAAAAAAACAUGAGGAUCACCCAUGUAGAAGGCGACCAAA | 0.0936 | 0.245 |  | 
10 | AUCCUGCGAGGAUAUACAUAAUUUUUUUCGUUUUGACUCGAACAUGAGGAUCACCCAUGUAGAAGGUGCUACAC | 0.0337 | 0.0301 |  | 
11 | GCUUGUGAAGGAUAUACUGGCGGCAUGCGCUCGGCACGCGCACAUGAGGAUCACCCAUGUAGAAGGUCAAACGU | 0.0224 | 0.0228 |  | 
12 | AAAAAGGUAGGAUAUACGAGGAGAAAUAAUAAAUAAAUAAAACAUGAGGAUCACCCAUGUAGAAGGACCAAAAA | 0.0261 | 0.0268 |  | 
13 | GGCGGUCGGGAGGAUAUUCGGGCUGUUUGGCUUGGAGAAGGCUCGACAUGAGGAUCACCCAUGUAAGUGUUCUU | 0.376 | 0.406 |  | 
14 | ACAAAUUAGUGAGGAUAUGCAUAAUUUAUAACUGCAGAAGGCACAAACCUCAAGACAUGAGGAUCACCCAUGUGGAAUAUAGAU | 0.0731 | 0.182 |  | 
15 | AGGCCGCUACGCCGGCUUCACGCACAGGAUAUGCAGUUACAUGAGGAUCACCCAUGUGGCCAUGUGCAGAAGGGUGGUUCGUUA |  |  | 0.109 | 0.0245
16 | CAGCGAUAGCUGAACAAUCUAUCACAGGAUAUUCAUGAAACAUGAGGAUCACCCAUGUGAAAUUGGGAGAAGGGUGAUAGAUUG |  |  | 0.0127 | 0.00536
17 | UUGGACGUCGUAGGAUAUGUAGGAUAUUCCUACAUGAGGAUCACCCAUGUUGACAUGGAAGAAGGACCGAAGGACGAUGUCCAU |  |  | 0.148 | 0.691
18 | UGAUAACAUGUAGGAUAUCCAGCAUUGACCAUCGGAGAAGGACAUGAGGAUCACCCAUGUACCGAUACAAUGGAAUAAGGGAAU | 0.0155 | 0.0179 |  | 
19 | CGCCGACAUGAGGAUCACCCAUGUCACAACUGGUCAGGAUAUGGUAUGAUUUGGCUAUUGCCAGAAGGGACCUCAG |  |  | 0.0505 | 0.021
20 | AACAUACAUGAGGAUCACCCAUGUUCCGGCAGGACAGGAUAUACAUCGAAAGUGUUAUAAGUAGAAGGGUCAUAAA |  |  | 0.0779 | 0.0712
21 | GCUAUCGGGUGAGGAUAUAUGAUUGUGAUUAAAAUAGAAGGCAUCUCAGAAGACAUGAGGAUCACCCAUGUAGUUAAGAUGGCU |  |  | 0.0153 | 0.0128
